Compound activity: PubChem, several laboratories
NR2E3 ag-1: inhibitors of NR2E3-RetCOR corepressor binding, primary screen, NR2E3 agonist project, biochemical, TR-FRET, GST-NR2E3, biotin-RetCOR; Photoreceptor-specific nuclear receptor (Homo sapiens), Q9Y5X4; 1536-well; inhibition of corepressor binding, % at 4.78 µM; hit rate 0.12% among 320,000; AID 2300, 2010;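 active means percent inhibition above the cutoff of mean plus 3 SD of all tested compounds, set per screening campaign, cut at about 20% in these data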;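 further: 0% = DMSO wells and 100% = biotin wells as full block of FRET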
Target sequence (Q9Y5X4 whole entry, looked up): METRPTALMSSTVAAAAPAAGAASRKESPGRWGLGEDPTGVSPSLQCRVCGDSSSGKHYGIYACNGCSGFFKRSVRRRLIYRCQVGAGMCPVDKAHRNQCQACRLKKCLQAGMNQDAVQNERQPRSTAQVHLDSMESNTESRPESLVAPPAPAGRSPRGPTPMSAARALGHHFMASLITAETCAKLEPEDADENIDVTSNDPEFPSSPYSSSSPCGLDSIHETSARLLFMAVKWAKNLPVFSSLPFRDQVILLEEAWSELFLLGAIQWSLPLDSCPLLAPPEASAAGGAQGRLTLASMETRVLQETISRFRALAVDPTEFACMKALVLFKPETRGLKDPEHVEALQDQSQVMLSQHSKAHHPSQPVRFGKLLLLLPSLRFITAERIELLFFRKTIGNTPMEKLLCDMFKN
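Material – GST-tagged NR2E3 plus biotinylated RetCOR corepressor · Quantity – NR2E3 fusion 1.35 nM · Times – 5 h incubation at 4 °C · Medium – pH 7.5 Tris-based buffer · Technique – TR-FRET, Eu(K)-anti-GST donor, streptavidin-D2 acceptor, ex 340, em 617/671 nm · Benchmarks – high control biotin, low control 0.6% DMSO · Format – 1536-well plates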
GAA850 FXN act: FXN promoter activators, primary screen, cell-based, luciferase luminescence, HEK293 lucGAA850; HEK293 lucGAA850 FXN promoter luciferase reporter, 24 h; percent of 10 µM SAHA response; activation, % at 6 µM; hit rate 0.56% among 360,000; AID 540364, 2011;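 active means activation above the average of all compounds screened plus 3 SD, cutoff fixed separately per campaign, cut at about 7.5% in these data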;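 further: 0% = DMSO wells and 100% = 10 µM SAHA wells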
NR2E3 ag-2: NR2E3 agonists in two-hybrid cells, primary screen, cell-based, luminescence, CHO-S, Gal4-NCOR/VP16-NR2E3 | hit rate 0.35% among 360,000 | inhibition of corepressor binding, % at 3.98 µM | Photoreceptor-specific nuclear receptor (Homo sapiens), Q9Y5X4 | luciferase;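 active means inhibition above the mean of all tested compounds plus 3 SD, cut at about 70% in these data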;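 further: 0% = DMSO with NR2E3 transfected cells and 100% = cells lacking NR2E3 construct; higher means lower luciferase signal from less NR2E3 corepressor binding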
GalR3 antag: GalR3 antagonists in HEK293 cells, primary screen, cell-based, fluorescence readout. hit rate 0.44% among 360,000. HEK293 GalR3-CNG cAMP membrane potential fluorescence; galR3 body fused to GalR1 C-terminus. inhibition, % at 3 µM. AID 651719, 2012. Galanin receptor type 3 (Homo sapiens), O60755;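 active means inhibition above the screen-wide average plus 3 SD, cut at about 13% in these data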;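 further: forskolin and galanin both at EC90 stimulate the cells; cAMP rise reported by CNG channel membrane potential dye signal; 0% = forskolin plus galanin with DMSO and 100% = forskolin alone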
Target sequence (O60755 1-299 limits assumed): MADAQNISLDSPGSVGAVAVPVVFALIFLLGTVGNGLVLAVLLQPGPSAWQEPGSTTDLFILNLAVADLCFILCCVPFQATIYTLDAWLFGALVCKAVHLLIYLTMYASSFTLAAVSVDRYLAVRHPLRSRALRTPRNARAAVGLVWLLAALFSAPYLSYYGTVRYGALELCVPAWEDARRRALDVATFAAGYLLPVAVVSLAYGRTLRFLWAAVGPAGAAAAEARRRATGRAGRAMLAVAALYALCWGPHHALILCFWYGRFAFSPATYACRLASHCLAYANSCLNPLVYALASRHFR
V-ATPase pH: regulators of yeast V-ATPase proton pumping, primary screen, pHLuorin cytosolic pH fluorescence. hit rate 0.37% among 350,000. S. cerevisiae. response, % at 10 µM; in the data active means response mostly above about 7.3%, no sharp cut-off; inactive means mostly below about 5.4%; further: actives read high
HIV Env fusion: inhibitors of HIV-1 Env-driven cell-cell fusion, primary screen, HeLa-JRFL effector, CEM21 target cells, luciferase; inhibition, % at 12.3 µM; AID 651610, 2012; hit rate 1.1% among 360,000;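 active means mean replicate inhibition score of at least 50 and every replicate individually at or above 50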;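 further: 0% = plate neutral controls and 100% = maraviroc near 300 nM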
GAA30 counter: GAA30 FXN promoter activators, confirmation, counter-screen for GAA850 frataxin promoter activator project, cell-based, luminescence, HEK293, lucGAA30, triplicate. hit rate 66% among 1,900. shares compounds with GAA850 FXN act. activation, % at 6 µM. HEK293 lucGAA30 FXN promoter luciferase, 24 h; DMSO = 0%, 5 µM ipriflavone = 100%;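 active means mean activation above the mean of solvent-only control wells plus 3 SD, cut at about 22% in these data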;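 further: counterscreen of GAA850 promoter hits where activity marks nonselective or luminescence artifacts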
GAA850 confirm: FXN GAA850 promoter activators in reporter cells, confirmation, cell-based, luminescence, HEK293 lucGAA850, triplicate; shares compounds with GAA850 FXN act; HEK293 lucGAA850 FXN promoter luciferase reporter, 24 h; 100% = activation by SAHA; activation, % at 6 µM; hit rate 86% among 1,900; AID 588351, 2011;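 active means mean activation above a set limit taken from the primary screen, cut at about 8% in these data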;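 further: 0% = DMSO wells and 100% = 10 µM SAHA wells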
* marks the source's active call; other numbers are inactive results; . = no result shown; [ ] = another dose, or the depositor's remark. Shown are actives, neighbours in structure and some others; about 2.2% of the full set was active somewhere.

SMILES | NR2E3 ag-1 | GAA850 FXN act | NR2E3 ag-2 | GalR3 antag | V-ATPase pH | HIV Env fusion | GAA30 counter | GAA850 confirm
O=C(C=Cc1ccccn1)c1ccccc1O | . | 8.5* | -50 | -2 | 11 | -2 | -40 | 26*
CCc1ccc2oc(-c3cc(N)cc(C)c3O)nc2c1 | 4 | 7.7* | -100 | 1 | -4 | . | 81* | 40*
Cc1cc2[nH]c3c(c[n+](C)c4ccccc34)c2cc1C | -4 | 10* | -75 | -10 | -2 | -209 | -14 | 95*
CCOC(=O)c1ccc(NC(=O)Cn2ncc(Cl)c(Cl)c2=O)cc1 | -1 | -13 | 43 | -1 | -4 | -196 | . | .
CC(C)NC(=O)Nc1ccc2c(c1)C(=O)N([C@H](C)CO)C[C@H](C)[C@H](CN(C)C(=O)Nc1cccc3ccccc13)OCCCC[C@H](C)O2 | . | . | . | . | . | 24[16.7 µM] | . | .
CN(C)CC(=O)N[C@H]1CC[C@@H](CCn2cc(C3CC3)nn2)O[C@@H]1CO | . | . | . | . | . | -22[16.7 µM] | . | .
C[C@H](CO)N1C[C@H](C)[C@H](CN(C)C)Oc2cc(-c3ccc(C#N)cc3)ccc2S1(=O)=O | . | . | . | . | . | -14[16.7 µM] | . | .
O=C(NCC1COc2ccccc2O1)c1ccccc1 (stereo not given) | 5 | 7.6* | -108 | -5 | -2 | -82 | 88* | 27*
S=C(NCCc1ccccc1)Nc1ccccn1 | 3 | 8.0* | -68 | -2 | -2 | . | 98* | 30*
COc1ccccc1/C=N/Nc1nncc2ccccc12 | 1 | 8.2* | -85 | 0 | 4 | -14 | 104* | 36*
COc1cccc(OCCn2cc(/C=N/NC(=O)c3ccncc3)c3ccccc32)c1 | 0 | 1 | -18 | -1 | -5 | 5 | . | .
CN1CCN(C(=O)C[C@H]2CC[C@@H]3[C@H](COc4ccc(NC(=O)C5CC5)cc4C(=O)N3C)O2)CC1 | . | . | . | . | . | -18[16.7 µM] | . | .
COc1ccc(-c2cnc3c(c2)C(=O)N([C@H](C)CO)C[C@H](C)[C@H](CN(C)C(=O)Nc2cccc4ccccc24)O3)cc1 | . | . | . | . | . | 3[16.7 µM] | . | .
CCOC(=O)[C@@H](C)N(Cc1ccc(OC)cc1)S(=O)(=O)N(Cc1ccccc1)[C@H](C(=O)OC)C(C)C | 4 | 11* | -5 | -8 | -4 | 92* | 13 | 21*
C[C@@H]1CCCCO[C@H](CN(C)C(=O)CCC(F)(F)F)[C@@H](C)CN([C@@H](C)CO)C(=O)c2cc(NC(=O)Nc3ccccc3)ccc2O1 | . | . | . | . | . | 11[16.7 µM] | . | .
N#Cc1c(N)nc2c(c1-c1ccccc1)CCC2 | 5 | 8.2* | -50 | 1 | -1 | 33 | 62* | 35*
O=C(C1=C(O)C(=O)N(CC2CCCO2)C1c1ccccc1Cl)c1ccco1 (stereo not given) | 13 | 3 | -23 | -3 | 9 | 2 | . | .
O=C(O)Cc1cn(-c2ccccc2)nc1-c1ccccc1 | -2 | 1 | 1 | 2 | 3 | 19 | . | .
CN1CCSc2ccc(C(=O)Nc3ccc(Cl)cc3)cc21 | -31 | 7.8* | -90 | -7 | 1 | -64 | 120* | 45*
CNC(=O)NC(=O)COC(=O)c1cccc(S(=O)(=O)N2CC3(C)CC2CC(C)(C)C3)c1 (stereo not given) | 0 | 0 | -21 | 1 | -1 | 5 | . | .
C[C@H]1CN([C@@H](C)CO)C(=O)c2cc(C#CCN(C)C)cnc2O[C@@H]1CN(C)S(=O)(=O)c1cn(C)cn1 | . | . | . | . | . | -25[16.7 µM] | . | .
O=C(Cc1ccccc1)N/N=C/c1ccc2c(c1)OCO2 | -1 | 9.5* | -39 | 1 | 0 | -44 | 84* | 30*
Cc1ccccc1/C=N/Nc1ncnc2nc[nH]c12 | -2 | 8.4* | -29 | -6 | 3 | -8 | 64* | 21*
CC(C)c1ccc(NC(=O)N2CCc3ccccc3C2)cc1 | 3 | 9.0* | -87 | -6 | -2 | 8 | 113* | 32*
CN1CCN(c2ccc(NC(=O)c3cc4ccccc4o3)cc2)CC1 | 1 | 7.7* | -183 | -11 | -2 | -28 | 138* | 39*
SMILES | NR2E3 ag-1 | GAA850 FXN act | NR2E3 ag-2 | GalR3 antag | V-ATPase pH | HIV Env fusion | GAA30 counter | GAA850 confirm
CCOC(=O)N1CCN(C(=O)c2ccc(CS(=O)(=O)c3ccc(OC)cc3)o2)CC1 | 5 | 14* | -14 | -2 | -3 | 10 | 20 | 7
C[C@@H]1CN([C@H](C)CO)C(=O)Cc2cc(NS(=O)(=O)c3ccc(F)cc3)ccc2O[C@@H]1CN(C)S(=O)(=O)c1cn(C)cn1 | . | . | . | . | . | -33[16.7 µM] | . | .
CN(C)C(=O)C[C@@H]1CC[C@@H](NC(=O)C2CCOCC2)[C@H](CO)O1 | . | . | . | . | . | 13[16.7 µM] | . | .
C[C@@H]1CN([C@H](C)CO)S(=O)(=O)c2ccc(Br)cc2O[C@H]1CN(C)C(=O)C1CCC1 | . | . | . | . | . | 8[16.7 µM] | . | .
COc1cnc(-c2ccccc2)nc1Oc1cccc(C)c1 | -3 | 2 | 16 | 0 | -6 | . | . | .
CC(C)(C)N1C(=O)[C@H]2[C@@H](c3ccc(Br)cc3)N3C(=O)N(c4cccc(Cl)c4)C(=O)[C@@]3(Cc3ccccc3)[C@H]2C1=O | -1 | 12* | -10 | -4 | 3 | 0 | 16 | 14*
Cn1c(/C=N/Nc2nc3ccccc3[nH]2)nc2ccccc21 | -5 | 8.5* | -123 | -4 | 1 | -269 | -33 | -10
CC1(Cc2ccccc2OC(F)(F)F)C(=O)Nc2ccc(-c3ccsc3)cc21 (stereo not given) | . | 9.6* | 9 | -4 | . | 71* | -2 | 3
CCCS/C(N)=N/N=C/c1cc(C)ccc1O | 4 | 8.6* | -105 | -5 | 2 | . | 102* | 33*
C[C@@H]1CN([C@H](C)CO)C(=O)c2cc(NC(=O)Nc3ccc(F)cc3)ccc2O[C@@H](C)CCCCO[C@@H]1CN(C)C(=O)c1ccccc1 | . | . | . | . | . | -5[16.7 µM] | . | .
O=C(C[C@H]1C[C@@H]2c3cc(NC(=O)Nc4ccccc4)ccc3O[C@@H]2[C@@H](CO)O1)NCc1ccccc1 | . | . | . | . | . | -16[16.7 µM] | . | .
C/C=C/c1ccc2c(c1)O[C@H](CN(C)C(=O)CN(C)C)[C@@H](C)CN([C@@H](C)CO)S2(=O)=O | . | . | . | . | . | -6[16.7 µM] | . | .
Cc1ccsc1/C=C/c1ccc2cccc(O)c2n1 | -2 | 8.5* | -137 | -3 | -1 | -97 | 4 | 24*
CCOC(=O)c1[nH]c(C)c(C(=O)C(C)C)c1C | 3 | 8.8* | -34 | -5 | 6 | 1 | 77* | 24*
